Assay results from ChEMBL document CHEMBL1127463, “Heteroaryl-fused 2-phenylisothiazolone inhibitors of cartilage breakdown” (J Med Chem, 1994).
pIC50: −log10 of the molar value.

organism: Bos taurus; experiment: In vitro inhibition of human recombinant IL-1-beta-induced breakdown of bovine cartilage in a cartilage organ culture assay; format: functional; conditions: not given
Method in brief: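 Bovine nasal septum cartilage discs (1 mm × 8 mm, cut in eighths) cultured in DMEM + 5% FCS with antibiotics, ± rh IL-1β 500 ng/mL ± drug (DMSO ≤1%) for 40 h at 37 °C. Released GAG measured by 1,9-dimethylmethylene blue against chondroitin sulfate standard, µg/mg wet weight. Eight replicates per group; dose response gives IC50 (µM).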

Row | pIC50 | Structure (SMILES)
1 | < 4.52 | CN(C)[C@@H]1C(O)=C(C(N)=O)C(=O)[C@@]2(O)C(O)=C3C(=O)c4c(O)cccc4[C@@](C)(O)[C@H]3C[C@@H]12 [TETRACYCLINE]
2 | < 4.52 | COc1ccc2cc([C@H](C)C(=O)O)ccc2c1 [NAPROXEN]
3 | 4.92 | O=c1c2cccnc2sn1-c1ccc(F)cc1
4 | 5.10 | COC(=O)c1cccc(OC)c1-n1sc2ncccc2c1=O
5 | < 4.52 | O=C1CCN(c2ccccc2)N1 [PHENIDONE]
6 | 4.60 | COC(=O)c1ccccc1-n1sc2ncccc2c1=O
7 | < 4.52 | COc1ccc2c(c1)c(CC(=O)O)c(C)n2C(=O)c1ccc(Cl)cc1 [INDOMETHACIN]
8 | 5.07 | O=c1c2cccnc2sn1-c1ccc(Cl)cc1

target: Stromelysin-1 (Homo sapiens) (UniProt P08254); experiment: Tested for inhibition of stromelysin using [3H]transferrin, following pre-incubation with prostromelysin for 0 hr prior to activation by plasmin; conditions: concentration not given here
Sequence (P08254 whole entry, looked up): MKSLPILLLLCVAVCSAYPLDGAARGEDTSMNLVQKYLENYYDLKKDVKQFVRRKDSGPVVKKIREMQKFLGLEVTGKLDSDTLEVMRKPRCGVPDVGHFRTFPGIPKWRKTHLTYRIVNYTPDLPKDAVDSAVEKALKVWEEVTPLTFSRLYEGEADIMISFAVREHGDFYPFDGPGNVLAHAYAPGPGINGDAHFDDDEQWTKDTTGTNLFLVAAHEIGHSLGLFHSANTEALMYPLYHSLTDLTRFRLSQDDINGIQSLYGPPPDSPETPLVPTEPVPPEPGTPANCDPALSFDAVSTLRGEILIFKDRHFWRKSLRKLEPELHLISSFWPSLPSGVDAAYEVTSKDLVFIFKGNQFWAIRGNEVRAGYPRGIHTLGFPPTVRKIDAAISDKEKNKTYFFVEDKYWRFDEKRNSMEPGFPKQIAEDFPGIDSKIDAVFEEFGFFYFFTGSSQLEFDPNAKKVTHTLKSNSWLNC

Row | inhibition | Structure (SMILES)
9 | 45% | COc1ccc(-n2sc3ncccc3c2=O)c(OC)c1
10 | 51% | COc1ccc(OC)c(-n2sc3ncccc3c2=O)c1

organism: Bos taurus; experiment: Tested in vitro at 30 uM for its ability to inhibit the human recombinant IL-1-beta-induced breakdown of bovine cartilage in a cartilage organ culture assay; format: functional; conditions: Cartilage tissue
Method in brief: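 Cartilage organ culture screen at a single 30 µM concentration. Bovine nasal septum explants in DMEM/5% FCS with rh IL-1β 500 ng/mL, 40 h, 37 °C, 95% air/5% CO2. Proteoglycan breakdown read as GAG release by dimethylmethylene blue; 35SO4 uptake over a further 2 h used for viability. Eight replicates; percent inhibition.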

Row | Structure (SMILES) | inhibition
11 | O=c1c2cccnc2sn1-c1cccc([N+](=O)[O-])c1 | 37%
12 | COc1ccc(-n2sc3c(OC)nccc3c2=O)cc1 | 20%
13 | O=c1c2cccnc2sn1-c1ccc(C(F)(F)F)cc1 | 17%
14 | Nc1cccc(-n2sc3ncccc3c2=O)c1 | 34%
15 | COc1ccc(-n2sc3c(OC)nc(OC)nc3c2=O)cc1 | 50%
16 | COc1nc(OC)c2sn(-c3ccc(C(F)(F)F)cc3)c(=O)c2n1 | 39%
17 | O=c1c2ccnc(Cl)c2sn1-c1ccccc1 | 38%
18 | COc1cccc(OC)c1-n1sc2ncccc2c1=O | 40%
19 | COc1nc(OC)c2sn(-c3ccccc3)c(=O)c2n1 | 40%
20 | O=c1c2cccnc2sn1-c1ccccc1Cl | 0%
21 | CS(=O)(=O)Nc1ccc(-n2sc3ncccc3c2=O)cc1 | 28%
22 | N#Cc1ccc(-n2sc3ncccc3c2=O)cc1 | 40%
23 | COc1cc2c(=O)n(-c3ccccc3)sc2c(OC)n1 | 39%
24 | O=c1c2cccnc2sn1-c1ccccn1 | 23%
25 | COc1ccc(-n2sc3c(O)nc(O)nc3c2=O)cc1 | 49%
26 | COC(=O)c1cccc(-n2sc3ncccc3c2=O)c1 | 35%

target: Stromelysin-1 (Homo sapiens) (UniProt P08254); experiment: Tested for inhibition of stromelysin using [3H]transferrin, following pre-incubation with prostromelysin for 3 hr prior to activation by plasmin; conditions: concentration not given here

Row | inhibition | Structure (SMILES)
27 | 65% | COc1ccc(-n2sc3ncccc3c2=O)c(OC)c1
28 | 68% | COc1ccc(OC)c(-n2sc3ncccc3c2=O)c1
